# Experimental data reported in ChEMBL document CHEMBL4229399, “Discovery and optimization of aspartate aminotransferase 1 inhibitors to target redox balance in pancreatic ductal adenocarcinoma” (Bioorg Med Chem Lett, 2018).
# Calls of active or inactive are those of the source. No cut-off for these calls is given here.
# Legend:
# [1] = molecular target: T1, Aspartate aminotransferase, cytoplasmic (Homo sapiens, UniProt P17174); experiment: Inhibition of GOT1 (unknown origin) using aspartate and alpha-ketoglutarate as substrate after 20 mins by MDH1 enzyme-coupled fluorescence assay
# T1 sequence (P17174 whole entry): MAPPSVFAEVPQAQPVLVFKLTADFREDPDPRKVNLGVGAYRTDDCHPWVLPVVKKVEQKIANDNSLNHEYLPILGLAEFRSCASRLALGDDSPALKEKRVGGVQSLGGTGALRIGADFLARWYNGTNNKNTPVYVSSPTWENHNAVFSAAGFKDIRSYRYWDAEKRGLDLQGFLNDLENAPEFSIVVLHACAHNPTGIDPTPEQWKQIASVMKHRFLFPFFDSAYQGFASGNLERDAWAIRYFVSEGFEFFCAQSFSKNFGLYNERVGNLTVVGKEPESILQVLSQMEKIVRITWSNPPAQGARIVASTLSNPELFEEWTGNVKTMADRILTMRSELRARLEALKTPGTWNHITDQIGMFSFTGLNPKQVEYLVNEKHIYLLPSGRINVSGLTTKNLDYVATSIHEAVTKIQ
# Outline: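 Oxaloacetate from GOT1 (~1 nM) is reduced by MDH1 (0.3 µg/mL final) using NADH (250 µM final). Loss of NADH fluorescence is read at 340/445 nm. Substrates aspartate 4 mM and alpha-ketoglutarate 0.5 mM. Buffer: 100 mM HEPES, 100 mM KCl. Incubated 20 min at 37 °C. Mean of n = 3.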
# [2] = Cmax in CD-1 mouse at 20 mg/kg administered via oral gavage by LC-MS/MS analysis; format: ADME, organism-based; parameters: dose 20 mg/kg, route oral; settings: in vivo
# Outline: (§1)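 Female CD1 mice, 9 weeks old, oral gavage at 20 mg/kg (5 mL/kg). Fasted overnight, with food returned after the 4-h bleed. Blood sampled retro-orbitally at 0.5, 1, 4, 8 and 24 h, n = 3 per time point. Plasma separated by centrifugation and frozen at -80 °C. Drug level quantified by LC/MS/MS from analyte peak area.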
# [3] = Stability in mouse plasma assessed as parent compound remaining after 4 hrs; format: ADME, cell-free; settings: read-out: Stability
# [4] = test system: Mus musculus; experiment: AUC (0 to 24 hrs) in CD-1 mouse at 20 mg/kg administered via oral gavage by LC-MS/MS analysis; format: ADME, organism-based; parameters: time < 24 hr, dose 20 mg/kg, route oral; settings: in vivo; outline: as §1
# [5] = Half life in CD-1 mouse at 20 mg/kg administered via oral gavage by LC-MS/MS analysis; format: ADME, organism-based; settings: in vivo; outline: as §1
# [6] = molecular target: T1, Aspartate aminotransferase, cytoplasmic; experiment: Inhibition of GOT1 (unknown origin) using aspartate and alpha-ketoglutarate as substrate after 20 mins by GLOX enzyme-coupled fluorescence assay
# Outline: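 GOT1 (~1 nM, set per purification for a 20 min linear reaction) with aspartate 4 mM and alpha-ketoglutarate 0.5 mM (KM levels). Glutamate is turned over by GLOX (80 nM), and the H2O2 drives HRP (0.05 U/mL) oxidation of Amplex Red (15 µg/mL). Buffer: 100 mM HEPES, 100 mM KCl. Run 20 min at 37 °C; resorufin fluorescence read at 530/550 nm.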
compound,measurement,setting,value
COc1ccccc1N1CCN(C(=O)Nc2ccccc2)CC1,IC50,[1],> 100 µM
O=C(Nc1ccc(C(F)(F)F)cc1)N1CCN(c2ccncc2)CC1,IC50,[1],> 100 µM
CNC(=O)c1cccc(NC(=O)N2CCN(c3cccc4[nH]ccc34)CC2)c1,IC50,[1],> 100 µM
O=C(Nc1ccc(Cl)cc1)N1CCN(c2ccncc2)CC1,IC50,[1],> 100 µM
Cc1ccc(NC(=O)N2CCN(c3cccc4[nH]ccc34)CC2)cc1C,IC50,[1],> 100 µM
COc1ccc(NC(=O)N2CCN(c3cccc4[nH]ccc34)CC2)cc1,IC50,[1],25 µM
O=C(Nc1cccc(C(F)(F)F)c1)N1CCN(c2cccc3[nH]ccc23)CC1,IC50,[1],14 µM
Cc1ccc(NC(=O)N2CCN(c3cccc4[nH]ccc34)CC2)c(C)c1,IC50,[1],> 100 µM
O=C(NCCc1c[nH]c2ccccc12)Nc1cccc(C(F)(F)F)c1,IC50,[1],62 µM
O=C(NCCc1c[nH]c2ccccc12)Nc1ccc(Br)cc1,IC50,[1],67 µM
CC(C)NC(=O)N1CCN(c2cccc3[nH]ccc23)CC1,IC50,[1],> 100 µM
O=C(Nc1ccc(C(F)(F)F)cc1)N1CCN(c2cccc3[nH]ccc23)CC1,IC50,[1],16 µM
O=C(Nc1ccncn1)N1CCN(c2cccc3[nH]ccc23)CC1,IC50,[1],> 100 µM
N#Cc1ccc(NC(=O)N2CCN(c3cccc4[nH]ccc34)CC2)cc1,IC50,[1],21 µM
O=C(Nc1cc(Cl)ccc1Cl)N1CCN(c2cccc3[nH]ccc23)CC1,IC50,[1],> 100 µM
O=C(NCCc1c[nH]c2ccccc12)Nc1ccc(Cl)cc1,IC50,[1],36 µM
Cc1cccc(NC(=O)N2CCN(c3cccc4[nH]ccc34)CC2)c1,IC50,[1],> 100 µM
O=C(Nc1ccccc1)N1CCN(c2cccc3cnccc23)CC1,IC50,[1],> 100 µM
CN1CCN(C(=O)Nc2ccccc2)CC1,IC50,[1],> 100 µM
CNC(=O)N1CCN(c2cccc3[nH]ccc23)CC1,IC50,[1],> 100 µM
Cc1ccc(C)c(NC(=O)N2CCN(c3cccc4[nH]ccc34)CC2)c1,IC50,[1],> 100 µM
CC(C)N1CCN(C(=O)Nc2ccccc2)CC1,IC50,[1],> 100 µM
N#Cc1cccc(NC(=O)N2CCN(c3cccc4[nH]ccc34)CC2)c1,IC50,[1],> 100 µM
CC(=O)c1ccc(NC(=O)N2CCN(c3cccc4[nH]ccc34)CC2)cc1,IC50,[1],16 µM
O=C(Nc1ccc(Cl)cc1Cl)N1CCN(c2cccc3[nH]ccc23)CC1,IC50,[1],56 µM
O=C(Nc1cccc2ncsc12)N1CCN(c2cccc3[nH]ccc23)CC1,IC50,[1],> 100 µM
COc1ccccc1NC(=O)N1CCN(c2cccc3[nH]ccc23)CC1,IC50,[1],> 100 µM
N#Cc1ccccc1NC(=O)N1CCN(c2cccc3[nH]ccc23)CC1,IC50,[1],> 100 µM
Cc1ccccc1NC(=O)N1CCN(c2cccc3[nH]ccc23)CC1,IC50,[1],> 100 µM
Cc1ccc(NC(=O)N2CCN(c3cccc4[nH]ccc34)CC2)cc1,IC50,[1],> 100 µM
CCN1CCN(C(=O)Nc2ccccc2)CC1,IC50,[1],> 100 µM
COc1cccc(OC)c1NC(=O)N1CCN(c2cccc3[nH]ccc23)CC1,IC50,[1],> 100 µM
O=C(Nc1ccccc1)N1CCN(c2cc(Cl)cc3[nH]ccc23)CC1,IC50,[1],46 µM
O=C(NCCc1c[nH]c2ccccc12)Nc1ccc(Cl)cc1Cl,IC50,[1],32 µM
O=C(NCc1ccc(Cl)cc1)N1CCN(c2cccc3[nH]ccc23)CC1,IC50,[1],> 100 µM
O=C(Nc1ccncc1)N1CCN(c2cccc3[nH]ccc23)CC1,IC50,[1],> 100 µM
O=C(Nc1ccccc1)N1CCN(c2cccc3[nH]ncc23)CC1,IC50,[1],> 100 µM
O=C(Nc1ccccc1)N1CCN(c2ccccc2)CC1,IC50,[1],> 100 µM
O=C(Nc1ccccc1)N1CCN(c2ccncc2)CC1,IC50,[1],> 100 µM
O=C(NCCc1c[nH]c2ccccc12)Nc1ccc(OC(F)(F)F)cc1,IC50,[1],63 µM
COc1c(C)cccc1NC(=O)N1CCN(c2cccc3[nH]ccc23)CC1,IC50,[1],> 100 µM
O=C(Nc1ccc(OC(F)(F)F)cc1)N1CCN(c2cccc3[nH]ccc23)CC1,IC50,[1],36 µM
O=C(NCCc1c[nH]c2ccccc12)Nc1ccc(C(F)(F)F)cc1,IC50,[1],39 µM
O=C(Nc1cccc(C(F)(F)F)c1)N1CCN(c2ccncc2)CC1,IC50,[1],> 100 µM
O=C(NCCc1c[nH]c2ccccc12)Nc1cccc(Br)c1,IC50,[1],28 µM
Cc1cccc(NC(=O)N2CCN(c3cccc4[nH]ccc34)CC2)c1C,IC50,[1],> 100 µM
CC(=O)N1CCN(C(=O)Nc2ccccc2)CC1,IC50,[1],> 100 µM
O=C(Nc1ccccc1)N1CCN(c2cccc3[nH]ccc23)CC1,Cmax,[2],4130 ng/mL
same,remaining at 4 h,[3],> 95%
same,AUC,[4],11734 ng·h/mL
same,half-life,[5],42 min
same,inhibition,[6],Active
same,IC50,[1],85 µM
O=C(Nc1cccc(Oc2ccccc2)c1)N1CCN(c2cccc3[nH]ccc23)CC1,IC50,[1],39 µM
O=C(NCCc1c[nH]c2ccccc12)Nc1ccc(Cl)c(Cl)c1,IC50,[1],36 µM
O=C(Nc1cc(Cl)cc(Cl)c1)N1CCN(c2cccc3[nH]ccc23)CC1,IC50,[1],22 µM
CC(C)CNC(=O)N1CCN(c2cccc3[nH]ccc23)CC1,IC50,[1],> 100 µM
O=C(NCCc1c[nH]c2ccccc12)Nc1ccccc1-c1ccccc1,IC50,[1],34 µM
Cc1cccc(C)c1NC(=O)N1CCN(c2cccc3[nH]ccc23)CC1,IC50,[1],> 100 µM
O=C(Nc1cccnc1)N1CCN(c2cccc3[nH]ccc23)CC1,IC50,[1],> 100 µM
O=C(Nc1ccc2ncccc2c1)N1CCN(c2cccc3[nH]ccc23)CC1,IC50,[1],> 100 µM
O=C(Nc1cncnc1)N1CCN(c2cccc3[nH]ccc23)CC1,IC50,[1],> 100 µM
O=C(c1ccccc1)N1CCN(c2cccc3[nH]ccc23)CC1,IC50,[1],> 100 µM
O=C(Nc1ccccc1)N1CCN(c2cccc3ncccc23)CC1,IC50,[1],> 100 µM
COc1ccc(NC(=O)N2CCN(c3cccc4[nH]ccc34)CC2)c(OC)c1,IC50,[1],> 100 µM
O=C(Nc1ccccc1)N1CCN(Cc2cncs2)CC1,IC50,[1],> 100 µM
O=C(NCc1ccccc1)N1CCN(c2cccc3[nH]ccc23)CC1,IC50,[1],> 100 µM
COc1ccc(OC)c(NC(=O)N2CCN(c3cccc4[nH]ccc34)CC2)c1,IC50,[1],> 100 µM
O=C(Nc1ccccc1C(F)(F)F)N1CCN(c2cccc3[nH]ccc23)CC1,IC50,[1],> 100 µM
O=C(c1ccccc1)c1ccc(NC(=O)N2CCN(c3cccc4[nH]ccc34)CC2)cc1,IC50,[1],43 µM
O=C(CCc1ccccc1)N1CCN(c2cccc3[nH]ccc23)CC1,IC50,[1],> 100 µM
O=C(NCCc1c[nH]c2ccccc12)Nc1ccccc1,IC50,[1],> 100 µM
COc1ccc(N2CCN(C(=O)Nc3ccccc3)CC2)cc1,IC50,[1],> 100 µM
Cc1ccc2[nH]ccc2c1N1CCN(C(=O)Nc2ccccc2)CC1,IC50,[1],> 100 µM
O=C(Nc1ccc(Cl)cc1)N1CCN(c2cccc3[nH]ccc23)CC1,IC50,[1],8.2 µM
COc1cc(NC(=O)N2CCN(c3cccc4[nH]ccc34)CC2)cc(OC)c1,IC50,[1],> 100 µM
O=C(Nc1ccnnc1)N1CCN(c2cccc3[nH]ccc23)CC1,IC50,[1],> 100 µM
Cc1cc(N2CCN(C(=O)Nc3ccccc3)CC2)c2cc[nH]c2c1,IC50,[1],> 100 µM
O=C(Nc1cccc(Cl)c1Cl)N1CCN(c2cccc3[nH]ccc23)CC1,IC50,[1],> 100 µM
O=C(OCc1ccccc1)N1CCN(c2cccc3[nH]ccc23)CC1,IC50,[1],> 100 µM
O=C(CCC(=O)Nc1c[nH]c2ccccc12)Nc1ccccc1,IC50,[1],> 100 µM
Cc1cc(C)cc(NC(=O)N2CCN(c3cccc4[nH]ccc34)CC2)c1,IC50,[1],64 µM
O=C(Nc1cccc(Cl)c1)N1CCN(c2cccc3[nH]ccc23)CC1,IC50,[1],52 µM
Cc1ccc(N2CCN(C(=O)Nc3ccccc3)CC2)c2cc[nH]c12,IC50,[1],41 µM
O=C(Nc1ccccc1Cl)N1CCN(c2cccc3[nH]ccc23)CC1,IC50,[1],> 100 µM
O=C(Nc1ccc(Cc2ccccc2)cc1)N1CCN(c2cccc3[nH]ccc23)CC1,IC50,[1],> 100 µM
CNC(=O)c1ccc(NC(=O)N2CCN(c3cccc4[nH]ccc34)CC2)cc1,IC50,[1],> 100 µM
O=C(Nc1ccc2scnc2c1)N1CCN(c2cccc3[nH]ccc23)CC1,IC50,[1],76 µM
COc1ccc(NC(=O)N2CCN(c3cccc4[nH]ccc34)CC2)cc1OC,IC50,[1],> 100 µM
O=C(Nc1cccc2cccnc12)N1CCN(c2cccc3[nH]ccc23)CC1,IC50,[1],> 100 µM
COc1cccc(N2CCN(C(=O)Nc3ccccc3)CC2)c1,IC50,[1],> 100 µM
O=C(Nc1c(Cl)cccc1Cl)N1CCN(c2cccc3[nH]ccc23)CC1,IC50,[1],> 100 µM
CS(=O)(=O)N1CCN(C(=O)Nc2ccccc2)CC1,IC50,[1],> 100 µM
O=C(Nc1ccc(Br)cc1)N1CCN(c2cccc3[nH]ccc23)CC1,IC50,[1],16 µM
O=C(Nc1ccccc1)N1CCN(c2ccc(Cl)c3[nH]ccc23)CC1,IC50,[1],> 100 µM
COc1cccc(NC(=O)N2CCN(c3cccc4[nH]ccc34)CC2)c1,IC50,[1],> 100 µM
O=C(Nc1ccccn1)N1CCN(c2cccc3[nH]ccc23)CC1,IC50,[1],> 100 µM
O=C(Cc1ccccc1)N1CCN(c2cccc3[nH]ccc23)CC1,IC50,[1],> 100 µM
